Data published in ChEMBL document CHEMBL1275280, “Synthesis, structural elucidation and DNA-dependant protein kinase and antiplatelet studies of 2-amino-[5, 6, 7, 8-mono and 7, 8-di-substituted]-1,3-benzoxazines” (Eur J Med Chem, 2010).
Calls of active or inactive are those of the source. The rule behind the calls is not given here.

Test system: not listed separately
Test: Inhibition of DNA-dependent protein kinase at 4 uM
How it was run: (§1)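 Compound in DMSO was added in place of water, at final concentrations of 1.6–4.0. The reaction was stopped with termination buffer and captured on a biotin membrane. After washing, scintillation counts gave percent inhibition relative to the full-reaction positive control (n = 3).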

SMILES | inhibition
CN1CCN(CCOc2ccc3c(=O)nc(N4CCOCC4)oc3c2)CC1 | Active
Cc1c(OCc2cccnc2)ccc2c(=O)nc(N3CCOCC3)oc12 | Active
CN1CCN(CCOc2cccc3c(=O)nc(N4CCOCC4)oc23)CC1 | Active
Cc1c(OCCN2CCN(C)CC2)ccc2c(=O)nc(N3CCOCC3)oc12 | Active

The remaining lines, values ahead:

inhibition | SMILES
inactive | CN1CCN(CCOc2cccc3oc(N4CCOCC4)nc(=O)c23)CC1
inactive | CN1CCN(CCOc2ccc3oc(N4CCOCC4)nc(=O)c3c2)CC1

Test system: not listed separately
Test: Inhibition of DNA-dependent protein kinase at 1.6 uM
How it was run: as §1

inhibition | SMILES
Active | Cc1c(OCc2ccccn2)ccc2c(=O)nc(N3CCOCC3)oc12

Test system: not listed separately
Test: Inhibition of DNA-dependent protein kinase at 2 uM
How it was run: as §1

inhibition | SMILES
Active | Cc1c(OCc2ccncc2)ccc2c(=O)nc(N3CCOCC3)oc12
Active | O=c1nc(N2CCOCC2)oc2c(-c3ccccc3)cccc12

Test system: Platelet
Test: Inhibition of collagen-induced platelet aggregation in human venous blood by optical method based aggregometry
Assay type: functional, tissue-based

SMILES | IC50 [µM]
O=c1nc(N2CCOCC2)oc2c(OCc3cccnc3)cccc12 | 22
CCOc1ccc2c(=O)nc(N3CCOCC3)oc2c1 | 85
O=c1nc(N2CCOCC2)oc2cc(OCc3cccnc3)ccc12 | 70
Cc1c(O)ccc2c(=O)nc(C3CCNCC3)oc12 | ≥ 90
O=c1nc(N2CCOCC2)oc2cc(F)ccc12 | 80
O=c1nc(N2CCOCC2)oc2cccc(OCc3cccnc3)c12 | ≥ 100
O=c1nc(N2CCOCC2)oc2cccc(OCCCl)c12 | ≥ 100
Cc1c(OCCN2CCN(C)CC2)ccc2c(=O)nc(N3CCCCC3)oc12 | 36
O=c1nc(N2CCOCC2)oc2ccc(OCc3ccccc3)cc12 | ≥ 100
O=c1nc(N2CCOCC2)oc2c(OCCCl)cccc12 | 60
Cc1c(OCc2ccccn2)ccc2c(=O)nc(N3CCOCC3)oc12 | 34
O=c1nc(N2CCOCC2)oc2c(OCCBr)cccc12 | 70
Cc1c(OCc2cccnc2)ccc2c(=O)nc(N3CCOCC3)oc12 | 2
CN1CCN(CCOc2cccc3c(=O)nc(N4CCOCC4)oc23)CC1 | 80
Cc1c(O)ccc2c(=O)nc(N3CCSCC3)oc12 | ≥ 100
Cc1c(OCCBr)ccc2c(=O)nc(N3CCCCC3)oc12 | 61
Cc1c(OCCBr)ccc2c(=O)nc(N3CCSCC3)oc12 | 75
O=c1nc(N2CCOCC2)oc2c(OCc3ccncc3)cccc12 | 70

Results, then the compound that gave them:

IC50 [µM] | SMILES
75 | O=c1nc(N2CCOCC2)oc2cc(OCc3ccccn3)ccc12
87 | O=c1nc(N2CCOCC2)oc2ccc(OCCCl)cc12
70 | CC(C)c1cccc2c(=O)nc(N3CCOCC3)oc12
4 | Cc1c(OCc2ccncc2)ccc2c(=O)nc(N3CCOCC3)oc12
83 | O=c1nc(N2CCOCC2)oc2ccc(OCCBr)cc12
36 | Cc1c(OCCCl)ccc2c(=O)nc(N3CCOCC3)oc12
45 | O=c1nc(N2CCOCC2)oc2cc(OCc3ccncc3)ccc12
53 | O=c1nc(N2CCOCC2)oc2c(OCc3ccccc3)cccc12
≥ 90 | O=c1nc(N2CCOCC2)oc2ccc(OCc3cccnc3)cc12
47 | Cc1c(OCCN2CCN(C)CC2)ccc2c(=O)nc(N3CCSCC3)oc12
≥ 100 | O=c1nc(N2CCOCC2)oc2cccc(OCc3ccccc3)c12
≥ 100 | CN1CCN(CCOc2cccc3oc(N4CCOCC4)nc(=O)c23)CC1
≥ 86 | CN1CCN(CCOc2ccc3oc(N4CCOCC4)nc(=O)c3c2)CC1
